Reference: ChEMBL document CHEMBL3351404, “Structure-Activity Studies Reveal the Oxazinone Ring Is a Determinant of Cytochrome P450 2B6 Activity Toward Efavirenz” (ACS Med Chem Lett, 2014)
One block for each compound: values may come before it.

Tests used:
[1] = test system: Liver microsome; test: Drug metabolism in pooled human liver microsomes assessed as mono-oxygenated metabolite formation at 10 uM incubated for 60 mins in presence of NADPH by uHPLC-MS/MS method; type: ADME; conditions: 1 h
Outline: (§1)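 Metabolite identification in human liver microsome incubations with 10 μM substrate. Products were assigned by m/z (monooxygenated, dihydroxylated, N-dealkylated), uHPLC retention time and MS/MS fragment ions. Parallel incubations in isotopic water located the inserted oxygen from +2 shifts in fragment masses.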

[2] = target: T1, Cytochrome P450 1A2 (Homo sapiens, UniProt P05177); test: Drug metabolism assessed as CYP1A2 (unknown origin)-mediated metabolite formation at 10 uM incubated for 60 mins in presence of NADPH by uHPLC-MS/MS method; type: ADME; conditions: 1 h
T1 sequence (P05177 whole entry): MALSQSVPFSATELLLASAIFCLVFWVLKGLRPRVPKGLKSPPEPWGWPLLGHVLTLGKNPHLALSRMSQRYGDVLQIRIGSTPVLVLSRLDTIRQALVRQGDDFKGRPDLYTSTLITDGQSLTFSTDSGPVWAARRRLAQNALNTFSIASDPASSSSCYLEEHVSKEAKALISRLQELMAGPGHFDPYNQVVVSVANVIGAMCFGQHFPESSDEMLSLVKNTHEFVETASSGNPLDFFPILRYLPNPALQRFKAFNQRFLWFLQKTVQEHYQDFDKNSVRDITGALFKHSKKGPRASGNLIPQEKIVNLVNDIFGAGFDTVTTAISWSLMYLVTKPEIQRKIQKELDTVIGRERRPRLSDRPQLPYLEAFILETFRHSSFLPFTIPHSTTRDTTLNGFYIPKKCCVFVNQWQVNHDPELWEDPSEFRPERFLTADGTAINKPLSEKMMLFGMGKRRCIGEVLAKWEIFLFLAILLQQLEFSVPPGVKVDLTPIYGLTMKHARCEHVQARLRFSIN
Outline: (§2)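 Individual cDNA-expressed human P450s (CYP2B6 in insect microsomes) were incubated separately with each analogue at 10 μM. The enzyme panel covers the major drug-metabolizing P450s. Products were monitored as the metabolites first found in human liver microsome incubations, identified by m/z and retention time.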

[3] = Retention time of the compound by uHPLC-MS/MS method; type: physicochemical; outline: as §1
[4] = target: T1, Cytochrome P450 1A2; test: Drug metabolism assessed as CYP1A2 (unknown origin)-mediated compound formation at 10 uM incubated for 60 mins in presence of NADPH by uHPLC-MS/MS method; type: ADME; conditions: 1 h; outline: as §2
[5] = test system: Liver microsome; test: Drug metabolism in pooled human liver microsomes assessed as compound formation at 10 uM incubated for 60 mins in presence of NADPH by uHPLC-MS/MS method; type: ADME; conditions: 1 h; outline: as §1
[6] = target: T2, Cytochrome P450 2C19 (Homo sapiens, UniProt P33261); test: Drug metabolism assessed as CYP2C19 (unknown origin)-mediated metabolite formation at 10 uM incubated for 60 mins in presence of NADPH by uHPLC-MS/MS method; type: ADME; conditions: 1 h; outline: as §2
[7] = target: T2, Cytochrome P450 2C19; test: Drug metabolism assessed as CYP2C19 (unknown origin)-mediated compound formation at 10 uM incubated for 60 mins in presence of NADPH by uHPLC-MS/MS method; type: ADME; conditions: 1 h; outline: as §2
[8] = target: T3, Cytochrome P450 2D6 (Homo sapiens, UniProt P10635); test: Drug metabolism assessed as CYP2D6 (unknown origin)-mediated compound formation at 10 uM incubated for 60 mins in presence of NADPH by uHPLC-MS/MS method; type: ADME; conditions: 1 h; outline: as §2
[9] = target: T4, Cytochrome P450 2B6 (Homo sapiens, UniProt P20813); test: (§3) Inhibition of CYP2B6 (unknown origin) assessed as reduction in hydroxybupropion formation at 10 uM incubated for 10 mins by uHPLC-MS/MS method; type: ADME; conditions: 10 min, 10 µM
T4 sequence (P20813 whole entry): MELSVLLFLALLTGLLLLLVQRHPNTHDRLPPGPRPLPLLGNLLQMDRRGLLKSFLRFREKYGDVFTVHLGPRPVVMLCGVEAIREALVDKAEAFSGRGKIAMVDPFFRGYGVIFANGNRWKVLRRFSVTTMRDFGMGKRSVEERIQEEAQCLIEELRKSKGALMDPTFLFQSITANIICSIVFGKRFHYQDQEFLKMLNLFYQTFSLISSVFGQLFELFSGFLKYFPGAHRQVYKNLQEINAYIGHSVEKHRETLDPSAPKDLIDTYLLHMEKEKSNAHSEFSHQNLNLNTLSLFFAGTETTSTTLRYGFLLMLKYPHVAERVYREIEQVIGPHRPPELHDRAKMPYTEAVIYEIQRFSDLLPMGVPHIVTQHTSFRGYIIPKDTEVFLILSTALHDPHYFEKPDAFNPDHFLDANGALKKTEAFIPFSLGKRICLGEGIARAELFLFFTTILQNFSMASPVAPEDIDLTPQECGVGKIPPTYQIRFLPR
Outline: (§4)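 CYP2B6 insect microsomes were coincubated with the probe substrate bupropion plus test compound at 10 μM. Hydroxybupropion formation was measured and compared with a vehicle control.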

[10] = target: T4, Cytochrome P450 2B6; test: Drug metabolism assessed as CYP2B6 (unknown origin)-mediated metabolite formation at 10 uM incubated for 60 mins in presence of NADPH by uHPLC-MS/MS method; type: ADME; conditions: 1 h; outline: as §2
[11] = target: T4, Cytochrome P450 2B6; test: Activity of CYP2B6 (unknown origin) assessed as maximum depletion rate constant pre-incubated for 5 mins in presence of NADPH by uHPLC-MS/MS based substrate depletion kinetics assay; type: ADME
Outline: (§5)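 cDNA-expressed CYP2B6 in insect microsomes. Parent loss was followed over time by substrate depletion, chosen because several metabolites form. Km and maximum depletion rate constant (kdep max, min–1) were derived from depletion kinetics, and Vmax was expressed as pmol/min/pmol P450.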

[12] = target: T4, Cytochrome P450 2B6; test: Activity of CYP2B6 (unknown origin) assessed per pmol protein pre-incubated for 5 mins in presence of NADPH by uHPLC-MS/MS based substrate depletion kinetics assay; type: ADME; outline: as §5
[13] = target: T5, CYP2B6 (Homo sapiens, UniProt P20813); test: Activity of CYP2B6 (unknown origin) pre-incubated for 5 mins in presence of NADPH by uHPLC-MS/MS based substrate depletion kinetics assay; type: ADME; conditions: CYP2B6 enzyme (unknown origin); outline: as §5
T5 sequence (P20813 whole entry): T4 sequence (P20813 whole entry)

[14] = target: T6, Cytochrome P450 3A5 (Homo sapiens, UniProt P20815); test: Drug metabolism assessed as CYP3A5 (unknown origin)-mediated metabolite formation at 10 uM incubated for 60 mins in presence of NADPH by uHPLC-MS/MS method; conditions: 1 h
Target sequence in this assay (P20815 whole entry, looked up): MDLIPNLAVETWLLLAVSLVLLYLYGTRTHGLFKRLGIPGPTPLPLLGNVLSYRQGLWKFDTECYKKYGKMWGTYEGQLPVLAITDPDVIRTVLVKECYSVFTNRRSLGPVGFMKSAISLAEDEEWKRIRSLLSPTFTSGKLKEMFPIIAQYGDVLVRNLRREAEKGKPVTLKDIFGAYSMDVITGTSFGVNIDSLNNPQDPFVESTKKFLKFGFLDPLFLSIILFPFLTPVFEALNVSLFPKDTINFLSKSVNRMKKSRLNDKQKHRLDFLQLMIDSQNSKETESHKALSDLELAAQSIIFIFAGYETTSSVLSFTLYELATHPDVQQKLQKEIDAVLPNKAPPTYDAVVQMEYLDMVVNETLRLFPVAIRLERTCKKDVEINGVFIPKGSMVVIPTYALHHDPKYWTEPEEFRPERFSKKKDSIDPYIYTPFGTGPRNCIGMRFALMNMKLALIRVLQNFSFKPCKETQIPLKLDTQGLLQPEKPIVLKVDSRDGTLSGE

[15] = test system: Liver microsome; test: Drug metabolism in pooled human liver microsomes assessed as N-dealkylated metabolite formation at 10 uM incubated for 60 mins in presence of NADPH by uHPLC-MS/MS method; type: ADME; conditions: 1 h; outline: as §1
[16] = target: T5, CYP2B6; test: Inhibition of CYP2B6 (unknown origin) assessed as reduction in hydroxybupropion formation by measuring remaining enzyme activity at 10 uM incubated for 10 mins by uHPLC-MS/MS method; type: ADME; conditions: probe bupropion (hydroxybupropion formation), read-out: Activity; outline: as §4
[17] = target: T3, Cytochrome P450 2D6; test: Drug metabolism assessed as CYP2D6 (unknown origin)-mediated metabolite formation at 10 uM incubated for 60 mins in presence of NADPH by uHPLC-MS/MS method; type: ADME; conditions: 1 h; outline: as §2
[18] = test system: Liver microsome; test: Drug metabolism in pooled human liver microsomes assessed as mono-oxygenated metabolite formation at 10 uM incubated for 60 mins in presence of NADPH and using isotopic water by uHPLC-MS/MS method; type: ADME; conditions: 1 h; outline: as §1
[19] = target: T4, Cytochrome P450 2B6; test: Drug metabolism assessed as CYP2B6 (unknown origin)-mediated compound formation at 10 uM incubated for 60 mins in presence of NADPH by uHPLC-MS/MS method; type: ADME; conditions: 1 h; outline: as §2
[20] = target: T6, Cytochrome P450 3A5; test: Drug metabolism assessed as CYP3A5 (unknown origin)-mediated compound formation at 10 uM incubated for 60 mins in presence of NADPH by uHPLC-MS/MS method; type: ADME; conditions: 1 h; outline: as §2
Target sequence in this assay (P20815 whole entry): as the sequence (P20815 whole entry, looked up) above

[21] = test system: Liver microsome; test: Drug metabolism in pooled human liver microsomes assessed as compound formation at 10 uM incubated for 60 mins in presence of NADPH and using isotopic water by uHPLC-MS/MS method; type: ADME; conditions: 1 h; outline: as §1
[22] = test system: Liver microsome; test: Drug metabolism in pooled human liver microsomes assessed as metabolite formation at 10 uM incubated for 60 mins in presence of NADPH by uHPLC-MS/MS method; type: ADME; conditions: 1 h; outline: as §1
[23] = target: T5, CYP2B6; test: as §3; type: ADME; conditions: CYP2B6 enzyme (unknown origin), probe bupropion (hydroxybupropion formation); outline: as §4

T2 sequence (P33261 whole entry): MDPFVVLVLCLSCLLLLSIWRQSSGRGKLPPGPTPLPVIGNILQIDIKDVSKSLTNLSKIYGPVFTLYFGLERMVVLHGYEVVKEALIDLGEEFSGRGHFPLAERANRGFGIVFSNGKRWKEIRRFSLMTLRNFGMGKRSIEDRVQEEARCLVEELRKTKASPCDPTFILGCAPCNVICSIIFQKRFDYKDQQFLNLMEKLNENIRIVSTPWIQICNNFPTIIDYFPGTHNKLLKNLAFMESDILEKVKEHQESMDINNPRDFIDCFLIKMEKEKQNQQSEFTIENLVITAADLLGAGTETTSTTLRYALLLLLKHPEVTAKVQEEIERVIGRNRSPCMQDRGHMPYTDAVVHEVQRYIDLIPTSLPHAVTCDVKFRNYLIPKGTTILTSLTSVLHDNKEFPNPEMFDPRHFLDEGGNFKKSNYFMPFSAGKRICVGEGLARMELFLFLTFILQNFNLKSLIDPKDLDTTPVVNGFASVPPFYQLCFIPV
T3 sequence (P10635 whole entry): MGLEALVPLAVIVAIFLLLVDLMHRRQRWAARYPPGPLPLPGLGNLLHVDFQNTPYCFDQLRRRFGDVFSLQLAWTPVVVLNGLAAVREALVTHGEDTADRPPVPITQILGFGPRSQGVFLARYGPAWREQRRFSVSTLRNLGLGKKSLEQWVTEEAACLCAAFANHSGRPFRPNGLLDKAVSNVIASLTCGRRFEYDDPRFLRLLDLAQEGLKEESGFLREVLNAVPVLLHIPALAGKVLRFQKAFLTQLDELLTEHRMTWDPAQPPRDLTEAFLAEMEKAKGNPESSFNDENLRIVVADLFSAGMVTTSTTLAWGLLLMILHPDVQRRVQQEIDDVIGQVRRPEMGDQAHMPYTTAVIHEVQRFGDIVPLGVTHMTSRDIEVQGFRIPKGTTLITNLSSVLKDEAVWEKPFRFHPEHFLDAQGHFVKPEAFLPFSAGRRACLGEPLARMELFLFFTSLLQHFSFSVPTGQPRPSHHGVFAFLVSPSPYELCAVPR

Drug metabolism [1]: metabolite_detected
Drug metabolism [2]: metabolite_detected
Retention_time [3]: 7.31 min
Drug metabolism [4]: metabolite_detected
Drug metabolism [5]: metabolite_detected
Drug metabolism [6]: metabolite_detected
Drug metabolism [7]: metabolite_detected
Drug metabolism [8]: metabolite_detected
inhibition (INH) [9]: Active
SMILES: Nc1ccc(Cl)cc1[C@@](O)(C#CC1CC1)C(F)(F)F

Drug metabolism [1]: metabolite_detected
Drug metabolism [2]: metabolite_detected
Retention_time [3]: 7.25 min
Drug metabolism [4]: metabolite_detected
Drug metabolism [5]: metabolite_detected
Drug metabolism [6]: metabolite_detected
Drug metabolism [7]: metabolite_detected
Drug metabolism [8]: metabolite_detected
inhibition (INH) [9]: Active
SMILES: Nc1ccc(Cl)cc1[C@](O)(C#CC1CC1)C(F)(F)F

Drug metabolism [15]: metabolite_detected
Drug metabolism [2]: metabolite_detected
activity at 10 min, 10 µM [16]: 52%
Drug metabolism [17]: metabolite_detected
Drug metabolism [6]: metabolite_detected
SMILES: COc1ccc(CNc2ccc(Cl)cc2[C@@](O)(C#CC2CC2)C(F)(F)F)cc1

Drug metabolism [15]: metabolite_detected
Drug metabolism [2]: metabolite_detected
activity at 10 min, 10 µM [16]: 62%
Drug metabolism [17]: metabolite_detected
Drug metabolism [6]: metabolite_detected
SMILES: COc1ccc(CNc2ccc(Cl)cc2[C@](O)(C#CC2CC2)C(F)(F)F)cc1

Drug metabolism [1]: metabolite_detected
Drug metabolism [18]: metabolite_detected
Drug metabolism [10]: metabolite_detected
activity at 10 min, 10 µM [16]: 2%
K [11]: 0.14 min⁻¹
Vmax [12]: 3.2 pmol/min
Drug metabolism [6]: metabolite_detected
Km [13]: 0.22 µM
SMILES: FC(F)(F)[C@@]1(C#CC2CC2)OCNc2ccc(Cl)cc21

inhibition (INH) [9]: Not Active
Drug metabolism [22]: metabolite_detected
SMILES: COc1ccc(C(=O)Nc2ccc(Cl)cc2C(O)(C#CC2CC2)C(F)(F)F)cc1 (racemic)

K [11]: 0.023 min⁻¹
Vmax [12]: 1 pmol/min
inhibition at 10 min, 10 µM [23]: 93%
Km [13]: 0.45 µM
SMILES: O=C1Nc2ccc(Cl)cc2[C@@](C#CC2CC2)(C(F)(F)F)O1 [EFAVIRENZ]

Continued, compound first:

SMILES: O=C1Nc2ccc(Cl)cc2[C@@](/C=C/C2CC2)(C(F)(F)F)O1
Drug metabolism [1]: metabolite_detected
Drug metabolism [2]: metabolite_detected
Drug metabolism [10]: metabolite_detected
K [11]: 0.0057 min⁻¹
Vmax [12]: 0.13 pmol/min
Km [13]: 0.23 µM
Drug metabolism [14]: metabolite_detected

SMILES: O=C1Nc2ccc(Cl)cc2[C@@](/C=C/C2(O)CC2)(C(F)(F)F)O1
Retention_time [3]: 4.98 min
Drug metabolism [5]: metabolite_detected

SMILES: CC(O)CC#CC1(C(F)(F)F)OC(=O)Nc2ccc(Cl)cc21 (stereo unspecified)
Retention_time [3]: 5.11 min
Drug metabolism [5]: metabolite_detected

SMILES: CCC(O)C#CC1(C(F)(F)F)OC(=O)Nc2ccc(Cl)cc21 (stereo unspecified)
Retention_time [3]: 5.6 min
Drug metabolism [5]: metabolite_detected

SMILES: CCCC#CC1(C(F)(F)F)OC(=O)Nc2c(O)cc(Cl)cc21 (stereo unspecified)
Retention_time [3]: 6.98 min
Drug metabolism [4]: metabolite_detected
Drug metabolism [19]: metabolite_detected
Drug metabolism [5]: metabolite_detected
Drug metabolism [20]: metabolite_detected

SMILES: OC1(C#C[C@]2(C(F)(F)F)OCNc3ccc(Cl)cc32)CC1
Retention_time [3]: 5 min
Drug metabolism [5]: metabolite_detected
Drug metabolism [21]: metabolite_detected

SMILES: CCCC#CC1(C(F)(F)F)OC(=O)Nc2ccc(Cl)cc21 (racemic)
Drug metabolism [1]: metabolite_detected
Drug metabolism [2]: metabolite_detected
Drug metabolism [10]: metabolite_detected
activity at 10 min, 10 µM [16]: 27%
K [11]: 0.0088 min⁻¹
Vmax [12]: 0.97 pmol/min
Km [13]: 1.1 µM
Drug metabolism [14]: metabolite_detected
